# Screening results: PubChem BioAssay, The Scripps Research Institute Molecular Screening Center
# Only some compounds are listed: those with a hit (about 3.3% of all), similar ones and a draw of the others.
# PRMT1 inh: inhibitors of human PRMT1; Q99873; inhibition, % at 2.79 µM; 370,000 compounds, 1.3% hits; AID 652257; recombinant PRMT1, activity-based probe fluorescence polarization;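 active = inhibition above about 21% made by adding two undisclosed values, limit read from the data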
# TDP2 absorb: blocks human TDP2 phosphodiesterase activity. O95551. inhibition, % at 12.8 µM. 370,000 compounds, 0.34% hits. recombinant TDP2, T5PNP hydrolysis, p-nitrophenol absorbance 415 nm. AID 720702;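 active = inhibition above the mean of all tested compounds plus 3 SD, set per campaign, cut at about 25% in these data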;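 note: 0% = DMSO with enzyme and 100% = buffer with substrate but no TDP2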
#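 System: recombinant human TDP2 / Amount: 120 nM TDP2 per well / Also added: 5 mM T5PNP chromogenic substrate / Doses: 12.8 µM single point, 1% DMSO / Incubation: 2 h at 37 °C / Detection: p-Nitrophenol epi absorbance / Evaluation: % inhibition relative to enzyme-containing and enzyme-free wells / Repeats: singlicate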
# SIAE primary: blocks human sialic acid acetylesterase. Q9HAT2. SIAE FP-Rh probe binding, fluorescence polarization. inhibition, % at 9.66 µM. 370,000 compounds, 0.69% hits;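 active = inhibition above a cutoff: mean of compounds within the control limits plus 3 SD of those, cut at about 17% in these data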;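 note: 0% = plate median of compound wells and 100% = probe without SIAE protein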
# MBD2 DNA inh: blocks human MBD2 binding to methylated DNA; TR-FRET, MBD2 binding to methylated oligonucleotide; inhibition, % at 4.4 µM; 370,000 compounds, 0.31% hits; in the data active = inhibition above about 13%
# Target sequence (Q9UBB5 whole entry, looked up): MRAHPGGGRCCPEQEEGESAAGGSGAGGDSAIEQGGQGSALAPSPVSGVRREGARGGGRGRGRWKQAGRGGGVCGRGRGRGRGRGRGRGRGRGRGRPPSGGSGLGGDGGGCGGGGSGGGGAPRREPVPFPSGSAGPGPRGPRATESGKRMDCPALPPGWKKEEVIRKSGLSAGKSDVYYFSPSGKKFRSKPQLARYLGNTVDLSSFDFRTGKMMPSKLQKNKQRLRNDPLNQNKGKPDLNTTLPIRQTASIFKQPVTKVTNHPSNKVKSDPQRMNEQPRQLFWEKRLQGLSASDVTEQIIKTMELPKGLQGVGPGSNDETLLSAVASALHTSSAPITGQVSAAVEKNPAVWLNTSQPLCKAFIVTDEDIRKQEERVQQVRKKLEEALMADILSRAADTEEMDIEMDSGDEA
# UHRF1 binding: UHRF1 methyl-DNA binding inhibition; Q96T88; UHRF1 binding to methylated oligo, TR-FRET; inhibition, % at 4.4 µM; 370,000 compounds, 0.75% hits; in the data active = inhibition above about 21%;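 note: UHRF1 SRA domain binding a hemimethylated CpG hairpin DNA probe; 0% = median of test compound wells and 100% = reference inhibitor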
# LEDGF integ inh: blocks HIV-1 LEDGF/p75-dependent DNA integration; TR-FRET IN-LEDGF/p75 DNA integration, Eu/Cy5; inhibition, % at 3.7 µM; 370,000 compounds, 0.64% hits;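 active = inhibition above the screen-wide mean plus 3 SD, cut at about 13% in these data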;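 note: signal is the Cy5 over europium emission ratio at 671 and 618 nm; 0% = plate median of compound wells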
# * hit, by the source's call.
SMILES,PRMT1 inh,TDP2 absorb,SIAE primary,MBD2 DNA inh,UHRF1 binding,LEDGF integ inh
O=C(/C=C/c1cccc([N+](=O)[O-])c1)NCCc1ccc(F)cc1,1.2,4.2,-3.4,-1.3,37.6*,-0.1
O=C(NCC1CC1)c1ccc(-n2ccnc2)c2ccoc12,6.2,-21.0,0.8,8.8,24.8*,10.4
CCOC(=O)CC1C(=O)NCCN1Cc1cccc(C(F)(F)F)c1 (stereo not given),23.5*,9.0,0.3,-0.7,-4.7,-1.2
Cc1noc(C)c1COc1ccccc1C(=O)NC(C)c1ccc(Cl)cc1 (stereo not given),3.0,4.9,3.6,0.2,31.8*,-3.5
O=S(=O)(Nc1cccc2ccccc12)c1cccs1,2.2,-3.5,4.6,0.0,13.7,1.2
C(CCN1CCOCC1)CN1CCOCC1,4.4,3.7,-0.4,0.6,1.9,-2.5
COC(=O)C[C@H]1CC[C@H]2[C@H](COc3ccc(NC(=O)c4cccs4)cc3C(=O)N2C)O1,-0.6,0.0,3.6,1.9,-0.7,-0.2
Cc1sc2nc(COC(=O)CNC(=O)c3ccc(F)cc3Cl)[nH]c(=O)c2c1C,-1.9,-8.3,3.5,-9.4,-0.4,1.1
Cc1cc(N2CCN(Cc3ccc4c(c3)OCO4)CC2)n2nc(C)nc2n1,3.3,-15.1,0.8,4.6,13.2,7.0
O=C(Cc1ccccc1[N+](=O)[O-])NC1CC1,2.0,2.9,3.4,0.4,0.0,2.2
O=C(COc1c(Cl)cc(Cl)cc1Cl)N/N=C/c1ccc[nH]1,-1.7,3.6,3.2,-4.7,0.0,-4.1
Cc1ccc(-n2c(SCC(=O)Nc3ccc(OCc4ccccc4)cc3)nnc2-c2ccccc2)cc1,2.2,10.0,1.4,0.9,-0.7,0.3
N#Cc1nc(-c2cccs2)oc1NCc1ccc(Cl)cc1,-4.0,5.2,9.1,-4.3,0.9,7.4
O=C(NC(Cc1ccccc1)C(=O)O)/C(=C/c1ccccc1)NC(=O)c1ccco1 (stereo not given),-1.3,-21.6,-6.0,-4.2,0.2,1.3
CC(=O)CCC(=O)NC1CCCc2c1cnn2-c1ccc(C(C)(C)C)cc1 (stereo not given),-0.1,4.1,-8.2,0.6,33.7*,-4.3
CC(COc1ccc([N+](=O)[O-])cc1Cl)CN1CCC(C(O)(c2ccccc2)c2ccccc2)CC1 (stereo not given),-2.5,-9.9,1.0,-5.2,-0.7,3.1
Cc1ccc(C)c(-n2sc3ccc(F)cc3c2=O)c1,91.5*,1.4,17.0,2.9,-3.3,0.3
COc1cc(/C=N/n2c(-c3ccc4c(c3)NC(=O)CO4)csc2=Nc2cccc(C)c2)ccc1O,2.8,-9.7,41.0*,-7.0,0.2,6.2
CCOc1ccccc1OCC(=O)Nc1ccc(S(=O)(=O)N(C)C)cc1,0.1,6.4,-1.6,-6.0,47.1*,1.3
COc1ccc(-n2sc3ccc(F)cc3c2=O)cc1,86.8*,-3.8,12.5,-0.5,-4.2,-2.8
O=C(CN1C(=O)NC2(CCCc3ccccc32)C1=O)Nc1cccc(S(=O)(=O)N2CCCCC2)c1 (stereo not given),1.3,5.2,-7.0,1.8,4.8,0.4
CN(C)c1ccc(NC(=O)NC2CCCCN(Cc3cccc(Cl)c3)C2=O)cc1 (stereo not given),1.0,1.6,-10.4,-3.1,-5.0,0.9
COc1ccc(CNCC#Cc2ccc(C(F)(F)F)cc2)c(OC)c1,0.2,4.1,4.3,-7.6,0.0,1.9
Cc1cc(N2CCN(CC(C)(C)O)C[C@@H]2C)ccc1N1CCN(Cc2ccccc2)[C@H](C)C1,0.3,-1.0,2.4,-2.5,1.9,5.4
CC(C)CCn1c(SCC(=O)Nc2ccccc2C(F)(F)F)nc2nccnc2c1=O,-1.2,-11.2,-0.7,4.8,22.3*,5.0
SMILES,PRMT1 inh,TDP2 absorb,SIAE primary,MBD2 DNA inh,UHRF1 binding,LEDGF integ inh
CCOC(=O)c1ccc(NC(=O)C(=O)NCc2ccco2)cc1,1.4,12.1,8.0,0.7,24.4*,2.6
O=C(CNC(=O)c1ccccc1)NCCc1ccc(O)c(O)c1,25.2*,-17.5,4.1,-1.1,-3.7,3.6
O=[N+]([O-])c1c(NCCCO)cc(N2CCCCCC2)c2nonc12,11.0,-17.0,-3.5,-2.8,-4.9,-5.8
Cc1cccc(Cn2cc(CN3CC(N4CCN(CCOC(=O)c5cc6ccccc6o5)CC4)CS3(=O)=O)nn2)c1 (stereo not given),1.7,-2.5,-0.7,1.2,9.0,-0.2
CCOC(=O)c1ccc(CC(=O)c2oc3cc(O)ccc3c2C)o1,3.9,1.1,-6.3,-1.4,3.1,0.5
Cc1ccc(SC2CCN(C(=O)C3CCC(=O)N(C4CC4)C3)CC2)cc1 (stereo not given),-0.5,17.2,2.6,6.8,22.2*,2.5
CCCN(CCC)CCCNC(=O)c1cc2c(-c3ccc(OC)c(OC)c3)nn(C)c2s1,3.6,-7.2,-1.4,7.4,23.2*,-4.5
COc1ccc(-c2[nH]ncc2CN(C)CC2CCCCO2)cc1F (stereo not given),-3.7,-7.8,-5.8,-0.9,0.4,-3.0
Fc1ccc(NC(=S)Nc2cccc3ccccc23)cc1,7.2,5.7,16.9,-3.8,-1.0,5.7
CCOc1ccc(-n2c(SCC(=O)Nc3ccc(Oc4ccccc4)cc3)nnc2-c2ccncc2)cc1,2.8,1.2,-3.9,-2.5,-0.3,-1.5
COc1cc(C2(c3ccc(O)c(OC)c3)C(=O)Nc3c(C)cc(Br)cc32)ccc1O,-0.9,1.5,-0.4,0.2,31.1*,-2.9
O=C1Cc2ccccc2C(=O)N1,-0.6,73.4*,6.5,4.5,-2.2,24.8*
COC1=C[C@H](C(=O)NC2CCN(Cc3ccccc3)CC2)[C@@]2(C)Cc3ccccc3[C@H]2CC1=O,0.0,4.8,1.4,-5.2,-0.5,-0.8
Fc1ccc(C2CC(c3ccco3)=Nc3ccccc3S2)cc1 (stereo not given),71.5*,8.5,3.6,3.1,-0.9,-1.3
CCCCCCCCN1CCS(=O)(=O)N(Cc2ccc(F)cc2)C(C(=O)OC)C1 (stereo not given),0.1,-7.2,6.0,3.1,0.2,2.0
CCOC(=O)c1cnc2ccccc2c1Nc1ccc(C(=O)O)cc1,2.9,-1.2,-2.3,2.8,25.6*,-0.8
O=C(COc1cccnc1[N+](=O)[O-])NC1CCS(=O)(=O)C1 (stereo not given),1.8,-5.9,-0.8,8.4,26.5*,2.9
O=C(Cc1cccc2ccccc12)NN1C(=O)CSC1=S,6.0,3.0,-2.2,0.2,-1.6,1.1
CCOc1ccc(-n2c(SCc3ccc(C#N)cc3)nnc2-c2ccco2)cc1,8.9,-0.6,-5.8,9.3,1.7,-2.6
Cc1ccc(NC(=S)NCC2CCN(C(C)c3ccccc3)C2)cc1C (stereo not given),-2.7,-0.3,8.4,0.8,23.1*,0.6
CN1C2C=C3C(C#N)=C(N)C(C#N)(C#N)[C@H](c4c(F)cccc4F)[C@H]3C1CC2 (stereo not given in full),11.7,19.5,7.0,-8.1,-2.3,0.2
